Data published in PMC2195561 (The Journal of Experimental Medicine, 1999).
No end group written: not given here.

Tests used:
[1] = biological target: T1, TAP (Homo sapiens, UniProt Q03518+Q03519); assay: Direct TAP-mediated translocation of radiolabeled peptides, human TAP; type: biochemical; details: streptolysin O–permeabilized LCL721 cells; Con A–Sepharose recovery; Fig. 1 B
T1 sequence (Q03518 1-748): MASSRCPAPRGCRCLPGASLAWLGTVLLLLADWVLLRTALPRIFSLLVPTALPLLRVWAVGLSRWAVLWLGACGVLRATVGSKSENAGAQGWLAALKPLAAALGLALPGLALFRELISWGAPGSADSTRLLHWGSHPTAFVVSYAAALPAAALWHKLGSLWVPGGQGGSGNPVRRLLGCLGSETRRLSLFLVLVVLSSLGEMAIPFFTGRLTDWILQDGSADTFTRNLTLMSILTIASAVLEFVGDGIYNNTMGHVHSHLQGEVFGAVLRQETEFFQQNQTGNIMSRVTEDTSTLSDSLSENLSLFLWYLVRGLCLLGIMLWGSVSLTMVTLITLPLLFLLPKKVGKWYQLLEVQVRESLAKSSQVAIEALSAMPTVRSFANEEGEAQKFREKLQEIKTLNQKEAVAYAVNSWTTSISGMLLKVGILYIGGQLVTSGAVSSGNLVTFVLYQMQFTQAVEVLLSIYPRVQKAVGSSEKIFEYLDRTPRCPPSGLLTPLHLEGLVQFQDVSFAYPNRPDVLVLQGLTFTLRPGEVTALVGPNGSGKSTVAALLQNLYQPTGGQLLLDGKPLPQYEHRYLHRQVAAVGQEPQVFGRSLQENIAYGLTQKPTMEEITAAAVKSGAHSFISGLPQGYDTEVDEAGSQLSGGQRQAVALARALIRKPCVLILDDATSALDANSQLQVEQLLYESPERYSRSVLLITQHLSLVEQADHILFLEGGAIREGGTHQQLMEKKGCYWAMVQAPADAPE
T1 sequence (Q03519 1-686): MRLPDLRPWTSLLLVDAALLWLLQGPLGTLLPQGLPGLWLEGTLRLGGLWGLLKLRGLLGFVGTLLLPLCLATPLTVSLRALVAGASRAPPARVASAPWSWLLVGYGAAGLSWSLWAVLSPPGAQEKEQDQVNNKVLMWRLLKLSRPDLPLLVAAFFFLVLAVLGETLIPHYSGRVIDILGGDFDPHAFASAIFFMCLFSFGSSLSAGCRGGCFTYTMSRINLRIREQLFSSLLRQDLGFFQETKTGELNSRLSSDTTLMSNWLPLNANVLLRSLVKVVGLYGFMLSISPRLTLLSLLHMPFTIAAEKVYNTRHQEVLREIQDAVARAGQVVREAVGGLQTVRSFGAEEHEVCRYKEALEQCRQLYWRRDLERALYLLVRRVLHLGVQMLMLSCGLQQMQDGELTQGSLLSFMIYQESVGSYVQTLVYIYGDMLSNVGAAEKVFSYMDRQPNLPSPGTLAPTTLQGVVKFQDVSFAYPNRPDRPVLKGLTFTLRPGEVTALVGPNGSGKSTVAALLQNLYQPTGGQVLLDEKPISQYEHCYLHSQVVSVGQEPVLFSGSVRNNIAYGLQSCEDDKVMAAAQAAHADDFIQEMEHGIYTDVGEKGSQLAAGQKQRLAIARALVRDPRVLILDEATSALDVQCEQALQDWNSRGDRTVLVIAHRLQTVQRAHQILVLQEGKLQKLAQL
In short: (§1)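 Test peptides carrying an N-linked glycosylation sequon are radioiodinated (Na-125I, chloramine-T) and added to streptolysin O–permeabilized LCL721 cells. Peptide reaching the ER acquires an N-glycan and is recovered on Con A–Sepharose, given as a fraction of total input. Controls are samples run without ATP and TAP-deficient T2 cells.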

[2] = system: TAP; assay: Direct TAP-mediated translocation of radiolabeled peptides, murine TAP; type: biochemical; details: data not shown
[3] = system: Con A; assay: Con A–Sepharose recovery in the absence of ATP; type: binding; details: no N-linked glycan, Fig. 1 B
In short: as §1

[4] = biological target: T1, TAP; assay: Competition of TAP-mediated translocation of iodinated peptide 417; type: biochemical
In short: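 Iodinated index peptide (125I via chloramine-T) premixed with unlabelled competitor peptide, then added to streptolysin O–permeabilized human LCL721 cells for TAP-mediated transport into the ER. Translocated index peptide is given as a fraction of that recovered without competitor.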

| Substance | translocation by human TAP [1] | translocation by murine TAP [2] | recovery by Con A–Sepharose in the absence of ATP [3] | IC50 [4] [µM] |
| --- | --- | --- | --- | --- |
| TVNKTERAY [compound 417, reference compound] | very efficiently translocated | very efficiently translocated |  |  |
| TVNKTES [O-β-GlcNAc]AY [417-G] | also translocated by TAP |  | not itself a ligand for Con A |  |
| FASGNYSAL [wt-S] |  |  |  | 12 |
| TVNKTESAY [417-S] | very efficiently translocated | very efficiently translocated |  |  |
